Source: PubChem (several laboratories)
Only some compounds are listed: those with a hit (about 2% of all), similar ones and a draw of the others.
VIM-2 inh = inhibitors of Pseudomonas aeruginosa VIM-2 metallo-beta-lactamase | purified VIM-2, nitrocefin hydrolysis, epi-absorbance fluorescence | inhibition, % at 5.6 µM | hit rate 0.89% among 290,000 | AID 1527;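 active = inhibition above the mean of all tested compounds plus 3 SD, cutoff set per screening run, cut at about 7.5% in these data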;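 also: red hydrolysis product quenches plate fluorescence so inhibitors raise well fluorescence; 0% = enzyme with DMSO and 100% = DMSO without enzyme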
IMP-1 inh-1 = blocks Pseudomonas aeruginosa IMP-1 metallo-beta-lactamase; hit rate 0.45% among 290,000; purified IMP-1, nitrocefin hydrolysis, epi-absorbance fluorescence; inhibition, % at 5.6 µM;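 active = inhibition above the mean plus 3 SD of all compounds in the same screening run, cut at about 4.5% in these data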;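 also: 0% = IMP-1 with DMSO and 100% = DMSO wells lacking enzyme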
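System – purified recombinant IMP-1 beta-lactamase · Input – IMP-1 dispensed at 0.2 nM · Timing – 15 min preincubation plus 25 min reaction at 25 °C · Signal – Epi-absorbance fluorescence, 480 nm excitation, 530 nm emission · Measure – percent IMP-1 inhibition derived from blank-referenced optical density · Controls – Enzyme-plus-DMSO low control, enzyme-free DMSO high control · Replication – singlicate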
PLCb3 inh = blocks human PLC-beta3 enzyme activity; hit rate 0.18% among 370,000; AID 720704; Q01970; Purified PLC-beta3, fluorogenic substrate, fluorescence; inhibition, % at 12.2 µM; in the data active = inhibition above about 11%;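 also: 0% = median of compound wells on plate and 100% = full blocker control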
PLCg1 inh = inhibitors of human phospholipase C gamma1; hit rate 0.84% among 370,000; purified PLC-gamma1, fluorogenic substrate, fluorescence; inhibition, % at 12.2 µM; AID 720700; in the data active = inhibition above about 9.5%
Target sequence (P19174 whole entry, looked up): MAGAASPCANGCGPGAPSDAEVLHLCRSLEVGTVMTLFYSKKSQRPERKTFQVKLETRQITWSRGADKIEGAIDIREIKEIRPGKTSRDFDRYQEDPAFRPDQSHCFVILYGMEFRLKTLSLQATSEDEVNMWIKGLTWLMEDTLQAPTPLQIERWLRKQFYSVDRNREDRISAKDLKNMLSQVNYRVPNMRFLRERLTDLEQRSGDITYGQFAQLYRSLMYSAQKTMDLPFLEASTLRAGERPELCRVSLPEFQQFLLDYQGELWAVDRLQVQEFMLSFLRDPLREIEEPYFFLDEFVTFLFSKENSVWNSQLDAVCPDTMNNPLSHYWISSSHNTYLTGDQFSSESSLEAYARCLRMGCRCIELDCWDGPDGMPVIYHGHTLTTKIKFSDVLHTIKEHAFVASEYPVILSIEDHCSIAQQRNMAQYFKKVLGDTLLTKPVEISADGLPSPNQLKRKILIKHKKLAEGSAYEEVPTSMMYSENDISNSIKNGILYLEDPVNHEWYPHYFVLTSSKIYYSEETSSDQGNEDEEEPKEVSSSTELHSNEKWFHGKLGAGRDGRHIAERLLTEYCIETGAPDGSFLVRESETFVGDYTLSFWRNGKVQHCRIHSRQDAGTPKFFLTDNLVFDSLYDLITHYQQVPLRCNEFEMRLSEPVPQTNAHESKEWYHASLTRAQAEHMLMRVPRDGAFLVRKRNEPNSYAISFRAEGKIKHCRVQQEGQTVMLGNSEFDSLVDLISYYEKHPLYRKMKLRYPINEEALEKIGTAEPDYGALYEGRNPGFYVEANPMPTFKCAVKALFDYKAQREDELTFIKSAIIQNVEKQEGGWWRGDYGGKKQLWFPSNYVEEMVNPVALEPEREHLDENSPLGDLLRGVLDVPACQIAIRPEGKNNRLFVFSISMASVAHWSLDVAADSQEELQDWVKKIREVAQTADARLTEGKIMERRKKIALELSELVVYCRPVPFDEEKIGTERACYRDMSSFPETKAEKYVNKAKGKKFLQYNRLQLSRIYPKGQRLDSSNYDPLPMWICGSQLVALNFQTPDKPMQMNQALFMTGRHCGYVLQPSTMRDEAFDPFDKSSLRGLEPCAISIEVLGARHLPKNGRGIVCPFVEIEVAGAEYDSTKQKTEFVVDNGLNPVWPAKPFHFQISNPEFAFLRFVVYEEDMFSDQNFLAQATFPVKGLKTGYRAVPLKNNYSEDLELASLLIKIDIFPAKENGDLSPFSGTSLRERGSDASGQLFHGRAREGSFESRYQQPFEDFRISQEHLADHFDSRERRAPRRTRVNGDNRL
PvdQ inh = P. aeruginosa PvdQ acylase inhibition; purified PvdQ acylase, fluorescence plate reader; inhibition, % at 10 µM; hit rate 0.063% among 340,000; AID 488965; in the data active = inhibition above about 30%, passing the limit was not always enough;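 also: 0% = vehicle neutral wells and 100% = reference inhibitor wells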
IMP-1 inh-2 = IMP-1 inhibition, counter-screen for VIM-2 inhibitors. shares compounds with VIM-2 inh. purified IMP-1, nitrocefin hydrolysis, epi-absorbance fluorescence. inhibition, % at 5.6 µM. 1,300 tested, under 10 active; call rule not given here;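 also: 0% = enzyme with vehicle and 100% = vehicle without enzyme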
VIM-2 FRET ctr = VIM-2 FRET inhibition, artifact counter-screen. shares compounds with VIM-2 inh. purified VIM-2, CCF2 FRET substrate hydrolysis. inhibition, % at 5.6 µM. hit rate 23% among 1,300;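 active = inhibition above the mean of all tested compounds plus 3 SD, cut at about 19% in these data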;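 also: 0% = VIM-2 plus DMSO and 100% = no enzyme wells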
TEM-1 inh = selectivity counter-screen for VIM-2 inhibitors: E. coli TEM-1 inhibitors | hit rate 3% among 1,300 | AID 1866 | shares compounds with VIM-2 inh | inhibition, % at 5.6 µM | Purified TEM-1, nitrocefin hydrolysis, epi-absorbance fluorescence;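 active = inhibition above that campaign's mean inhibition plus 3 SD, cut at about 0.46% in these data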;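 also: 0% = TEM-1 with DMSO and 100% = TEM-1 with 100 µM potassium clavulanate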
VIM-2 confirm 2 = confirmation of P. aeruginosa VIM-2 metallo-beta-lactamase inhibitors; purified VIM-2, nitrocefin hydrolysis, epi-absorbance; inhibition, % at 5.6 µM; AID 2187; shares compounds with VIM-2 inh; hit rate 96% among 1,300;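 active = inhibition of the VIM-2 beta-lactamase enzyme above about 11% from the earlier first-round screen, limit read from the data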;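 also: 0% = VIM-2 with DMSO and 100% = buffer wells without enzyme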
The depositor's hits bear a star; i = inactive; . = no result given.

SMILES | VIM-2 inh | IMP-1 inh-1 | PLCb3 inh | PLCg1 inh | PvdQ inh | IMP-1 inh-2 | VIM-2 FRET ctr | TEM-1 inh | VIM-2 confirm 2
C=C1CSc2nc(=O)c3c(C)c(C)sc3n21 | 20* | 2 | -4 | -1 | -5 | -3 | 1 | -6 | 32*
Cc1ccc(-c2cn3c(=S)[nH]nc3s2)cc1 | 45* | -4 | 3 | 1 | -12 | -4 | 69* | -6 | 54*
Cn1cccc1C(C#N)c1cccc(F)c1C#N (centres undefined) | -2 | -2 | -4 | -3 | 60* | . | . | . | .
Cc1c2c(n3c(nc4ccccc43)c1C#N)N(CCCN(C)C)CC2 | 32* | -2 | i | -389 | 0 | -3 | -90 | -8 | 48*
CN(C)CCNc1ccc(-c2nn(C)c(=O)c3ccccc23)cc1[N+](=O)[O-] | 79* | -4 | 1 | 0 | 8 | -2 | 0 | -5 | 83*
CCN(CC)CCOc1cc2c(nn1)Oc1ccccc1N2C | 18* | 1 | i | i | 7 | -3 | 2 | -7 | 20*
CCN1CCN(CCNC(=O)CCc2c(C)c3c(C)nn(-c4ccccc4)c3n(C)c2=O)CC1 | 19* | -4 | . | . | -4 | -3 | -1 | -3 | 30*
CCCCCCCCN1C(=O)[C@@H](CC(=O)N2CCN(C(=O)OCC)CC2)C[C@@]2(C(=O)OC)C1=C[C@H](COCc1ccccc1)O[C@@H]2C | . | . | -1 | -1 | . | . | . | . | .
COC(=O)C1CN(C2CCCC2)CCS(=O)(=O)N1Cc1cn(Cc2ccc(F)cc2)nn1 (centres undefined) | . | . | 3 | 1 | . | . | . | . | .
O=C(O)COc1ccccc1/C=N/n1c(C2CCCCC2)n[nH]c1=S | 27* | -4 | -11 | -4 | 3 | -3 | 53* | -8 | 40*
Cc1cc(=O)oc2c(C)c(OCC(=O)NCCCn3ccnc3)ccc12 | 19* | -3 | -13 | -5 | -8 | -3 | -6 | -8 | 35*
CN1C2=N[C@@H](c3ccc4ccccc4c3)CC(=O)N2/C(=C\c2ccccc2)[C@H]1c1ccccc1 | . | . | -22 | -16 | . | . | . | . | .
Cc1ccc2nc(C)c(C)nc2c1N | 20* | 0 | 1 | 1 | -16 | -3 | -5 | -6 | 31*
COc1ccc(N(C(=O)c2ccccc2OC)C2C=CS(=O)(=O)C2)c(OC)c1 (centres undefined) | -3 | -3 | 0 | 3 | -10 | . | . | . | .
COC(=O)[C@]12C[C@H](CC(=O)N3CCN(C(=O)c4ccco4)CC3)C(=O)N(Cc3ccco3)C1=C[C@H](C(C)C)O[C@@H]2C1CC1 | . | . | 0 | 5 | . | . | . | . | .
O=C(CSc1cn[nH]n1)Nc1ccccc1C(=O)O | 20* | -1 | -1 | 2 | -6 | -2 | 40* | -4 | 23*
COc1ccc(-c2n[nH]c(=S)n2-c2cc(OC)ccc2OC)cc1 | 1 | -3 | -8 | 1 | -5 | . | . | . | .
Cc1ccc(NC(=O)c2cccc(C(F)(F)F)c2)cc1NC(=O)c1[nH]cnc1C(N)=O | . | . | 0 | -1 | -6 | . | . | . | .
CCN1CCN(C(=O)c2cc3c(=O)n(C)c4ccccc4c3n2C)CC1 | 17* | -3 | -13 | -12 | 23 | -3 | 4 | -6 | 22*
CCc1c(C)nc2ncnn2c1NCCc1ccc(OC)c(OC)c1 | 34* | -1 | -1 | 1 | -7 | -2 | -2 | -4 | 55*
O=C1C(=O)N(Cc2cccnc2)C(c2ccccn2)/C1=C(/O)c1ccccc1 (centres undefined) | 44* | 0 | -3 | -2 | -10 | -4 | 62* | -4 | 50*
C[C@H]1[C@@H](OC(=O)NCc2ccccc2Cl)CC[C@@]23CCCN2C(=O)CCC[C@@H]13 | . | . | -3 | 3 | . | . | . | . | .
Cc1cccc(NC(=O)CCC(=O)OCC(=O)c2ccc(Oc3ccc([N+](=O)[O-])cc3)cc2)c1 | -1 | -3 | 6 | 2 | 5 | . | . | . | .
CCN(CC)CCNC(=O)c1cn(CC)c2cc(N3CCN(C)CC3)c(F)cc2c1=O | 12* | 1 | -28 | -23 | 8 | -2 | 0 | -3 | 27*
Cc1nn2c(-c3ccccc3)nnc2c2ccccc12 | 7 | -5 | -12 | -6 | -11 | . | . | . | .
SMILES | VIM-2 inh | IMP-1 inh-1 | PLCb3 inh | PLCg1 inh | PvdQ inh | IMP-1 inh-2 | VIM-2 FRET ctr | TEM-1 inh | VIM-2 confirm 2
Cc1oc2ccc(Br)cc2c(=O)c1-c1nn[nH]n1 | 21* | -3 | 3 | -2 | 0 | -1 | 41* | 4.2* | 27*
CC(C)C[C@H]1COc2cc(Br)ccc2S(=O)(=O)N1Cc1cn(Cc2ccc(C(F)(F)F)cc2)nn1 | . | . | 0 | -2 | . | . | . | . | .
O=C(c1ccc(F)cc1)c1cn[nH]c1-c1ccccc1O | -4 | -1 | 0 | -1 | -40 | . | . | . | .
Cc1cccc(Nc2nc(NCCCN3CCOCC3)nc(N)c2[N+](=O)[O-])c1 | 14* | -2 | 4 | 1 | -5 | -4 | 0 | -10 | 37*
CC(C)(C)C(=O)Nc1nnc(CSCc2ccccc2F)s1 | 26* | -4 | 0 | 2 | -16 | -3 | 65* | -5 | 48*
CCOC(=O)[C@]12CCCCC/C=C\1N(CCc1ccc(Cl)cc1)C(=O)[C@H]2CC(=O)NCCc1ccccc1OC | . | . | 0 | -3 | . | . | . | . | .
CN(C)CCCNc1ccc(-c2n[nH]c(=O)c3ccccc23)cc1[N+](=O)[O-] | 59* | -3 | 3 | 5 | -9 | -2 | 2 | -3 | 68*
N#Cc1nc(-c2ccco2)oc1NCCCn1ccnc1 | 26* | -4 | -44 | -35 | -7 | -3 | -6 | -6 | 44*
Cc1ccc(S(=O)(=O)N(C)CCCC(=O)N2CCOCC2)cc1 | -4 | -3 | 5 | 3 | -13 | . | . | . | .
CC(C)Oc1cccc(C(=O)NC(=S)Nc2ccc(N3CCN(C)CC3)cc2)c1 | 56* | 1 | -6 | 4 | 9 | -3 | -2 | -9 | 70*
CC1(C)CC(NC(=O)COc2cc3oc(=O)c4c(c3cc2Cl)CCC4)CC(C)(C)N1 | 34* | 0 | -7 | -1 | -9 | -2 | 1 | -7 | 41*
Oc1c(Br)cc(/C=N/n2c(-c3ccccc3)n[nH]c2=S)cc1Br | 27* | -5 | -9 | 1 | -17 | -2 | 50* | -7 | 39*
Fc1ccccc1-c1n[nH]c(=S)n1Cc1ccccc1 | 28* | -5 | . | . | 2 | -4 | 50* | -8 | 34*
CCCn1c2ccc(F)cc2c2nnc(SCCN3CCOCC3)nc21 | 4 | -2 | -13 | -2 | -9 | . | . | . | .
Cc1c(OCC(=O)NCc2ccccn2)ccc2c3c(c(=O)oc12)CCCC3 | 17* | -1 | -8 | -3 | -14 | -2 | -3 | -18 | 26*
C=CCNC(=S)N/N=C/c1cn(C)c2ccccc12 | -2 | -1 | -3 | -2 | . | . | . | . | .
